Molecules are shown by their SMILES. ≈ marks a conversion by molar mass, not a printed value. A value given as a limit tells only on which side of the number the result lay.

One experiment has as its system Candida albicans. Nature of the experiment: Antimicrobial activity against Candida albicans SC5314 after 24 hrs by serial dilution method. The class given is functional. As to conditions: SC5314, 24 h. Put shortly:
(§1)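 Broth serial dilution MIC in 96-well plates following NCCLS/CLSI methods. Compounds were dissolved in DMSO and serially diluted in growth medium, with incubation at 35 °C. […] C. parapsilosis 22019 served as the quality-control strain in each assay.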
`C[C@@H](N1CCn2nncc2C1)[C@](O)(Cn1cncn1)c1ccc(F)cc1F` yielded a minimum inhibitory concentration (MIC) of 0.0625 µg/mL (≈ 0.166 µM).

Consider `C[C@@H](N1CCn2nnc(Cl)c2C1)[C@](O)(Cn1cncn1)c1ccc(F)cc1F`, for which the minimum inhibitory concentration (MIC) is no more than 0.0312 µg/mL.

Consider `Cc1nnn2c1CN([C@H](C)[C@](O)(Cn1cncn1)c1ccc(F)cc1F)CC2`, for which the lowest concentration to inhibit growth (MIC) was 0.25 µg/mL (≈ 0.642 µM).

Turning to `C[C@@H](N1CCn2nnc(C(=O)N(C)C)c2C1)[C@](O)(Cn1cncn1)c1ccc(F)cc1F`, the MIC came out at 0.5 µg/mL (≈ 1.12 µM).

`C[C@@H](N1CCn2nnc(-c3ccccc3)c2C1)[C@](O)(Cn1cncn1)c1ccc(F)cc1F` came in with an MIC of 1 µg/mL (≈ 2.21 µM).

In turn, `C[C@@H](N1CCn2nnc(-c3cccnc3)c2C1)[C@](O)(Cn1cncn1)c1ccc(F)cc1F` yielded an MIC of 2 µg/mL (≈ 4.42 µM).

Turning to `C[C@@H](N1CCn2nnc(-c3ccncc3)c2C1)[C@](O)(Cn1cncn1)c1ccc(F)cc1F`, the MIC was determined as 1 µg/mL (≈ 2.21 µM).

For another experiment, the system named is Candida albicans. Nature of the experiment: Antimicrobial activity against Candida albicans Y0109 after 24 hrs by serial dilution method. The following applies: Y0109, 24 h. The class given is functional. Put shortly: as §1
Molecule `C[C@@H](N1CCn2nncc2C1)[C@](O)(Cn1cncn1)c1ccc(F)cc1F` had a minimal inhibitory concentration (MIC) of 0.125 µg/mL (≈ 0.333 µM).

In turn, `C[C@@H](N1CCn2nnc(Cl)c2C1)[C@](O)(Cn1cncn1)c1ccc(F)cc1F` had an MIC of 0.0625 µg/mL (≈ 0.153 µM).

In turn, `Cc1nnn2c1CN([C@H](C)[C@](O)(Cn1cncn1)c1ccc(F)cc1F)CC2` registered an MIC of 0.5 µg/mL (≈ 1.28 µM).

As for `C[C@@H](N1CCn2nnc(C(=O)N(C)C)c2C1)[C@](O)(Cn1cncn1)c1ccc(F)cc1F`, inhibition of growth (MIC) required 1 µg/mL (≈ 2.24 µM).

`C[C@@H](N1CCn2nnc(-c3ccccc3)c2C1)[C@](O)(Cn1cncn1)c1ccc(F)cc1F` displayed a minimum inhibitory concentration (MIC) of 2 µg/mL (≈ 4.43 µM).

Take `C[C@@H](N1CCn2nnc(-c3cccnc3)c2C1)[C@](O)(Cn1cncn1)c1ccc(F)cc1F`: the MIC was determined as 4 µg/mL (≈ 8.84 µM).

For the molecule `C[C@@H](N1CCn2nnc(-c3ccncc3)c2C1)[C@](O)(Cn1cncn1)c1ccc(F)cc1F`, inhibition of growth (MIC) required 4 µg/mL (≈ 8.84 µM).

The next experiment deals with Candida parapsilosis. Nature of the experiment: Antimicrobial activity against Candida parapsilosis 22019 after 24 hrs by serial dilution method. The class given is functional. As to conditions: Lodderomyces parapsilosis, 22019, 24 h. An outline of the steps:
as §1
On to `C[C@@H](N1CCn2nncc2C1)[C@](O)(Cn1cncn1)c1ccc(F)cc1F`, for which the MIC stood at 0.25 µg/mL (≈ 0.666 µM).

`C[C@@H](N1CCn2nnc(Cl)c2C1)[C@](O)(Cn1cncn1)c1ccc(F)cc1F`: inhibition of growth (MIC) required 0.125 µg/mL (≈ 0.305 µM).

`Cc1nnn2c1CN([C@H](C)[C@](O)(Cn1cncn1)c1ccc(F)cc1F)CC2` returned an MIC of 0.5 µg/mL (≈ 1.28 µM).

For `C[C@@H](N1CCn2nnc(C(=O)N(C)C)c2C1)[C@](O)(Cn1cncn1)c1ccc(F)cc1F`, the lowest concentration to inhibit growth (MIC) was 1 µg/mL (≈ 2.24 µM).

`C[C@@H](N1CCn2nnc(-c3ccccc3)c2C1)[C@](O)(Cn1cncn1)c1ccc(F)cc1F` showed a minimal inhibitory concentration (MIC) of 4 µg/mL (≈ 8.86 µM).

`C[C@@H](N1CCn2nnc(-c3cccnc3)c2C1)[C@](O)(Cn1cncn1)c1ccc(F)cc1F` displayed a minimal inhibitory concentration (MIC) of 8 µg/mL (≈ 17.7 µM).

In turn, `C[C@@H](N1CCn2nnc(-c3ccncc3)c2C1)[C@](O)(Cn1cncn1)c1ccc(F)cc1F` registered an MIC of 4 µg/mL (≈ 8.84 µM).

A further experiment has as its system Cryptococcus neoformans. Nature of the experiment: Antimicrobial activity against Cryptococcus neoformans 32609 after 72 hrs by serial dilution method. The class given is functional. As to conditions: Cryptococcus neoformans, 32609, 72 h. Put shortly: as §1
Consider `C[C@@H](N1CCn2nncc2C1)[C@](O)(Cn1cncn1)c1ccc(F)cc1F`, for which the minimum inhibitory concentration (MIC) worked out at 0.25 µg/mL (≈ 0.666 µM).

Molecule `C[C@@H](N1CCn2nnc(Cl)c2C1)[C@](O)(Cn1cncn1)c1ccc(F)cc1F` yielded a minimum inhibitory concentration (MIC) of no more than 0.0625 µg/mL.

In turn, `Cc1nnn2c1CN([C@H](C)[C@](O)(Cn1cncn1)c1ccc(F)cc1F)CC2` gave a minimum inhibitory concentration (MIC) of 4 µg/mL (≈ 10.3 µM).

The molecule `C[C@@H](N1CCn2nnc(C(=O)N(C)C)c2C1)[C@](O)(Cn1cncn1)c1ccc(F)cc1F` showed a minimum inhibitory concentration (MIC) of 16 µg/mL (≈ 35.8 µM).

Take `C[C@@H](N1CCn2nnc(-c3ccccc3)c2C1)[C@](O)(Cn1cncn1)c1ccc(F)cc1F`: inhibition of growth (MIC) required 8 µg/mL (≈ 17.7 µM).

In the case of `C[C@@H](N1CCn2nnc(-c3cccnc3)c2C1)[C@](O)(Cn1cncn1)c1ccc(F)cc1F`, the MIC turned out to be 4 µg/mL (≈ 8.84 µM).

Molecule `C[C@@H](N1CCn2nnc(-c3ccncc3)c2C1)[C@](O)(Cn1cncn1)c1ccc(F)cc1F` registered an MIC of 16 µg/mL (≈ 35.4 µM).

The next experiment has as its system Nakaseomyces glabratus. The experiment is described as follows: Antimicrobial activity against Candida glabrata 537 after 24 hrs by serial dilution method. The following applies: Nakaseomyces glabratus, 537, 24 h. The class given is functional. Put shortly: as §1
`C[C@@H](N1CCn2nncc2C1)[C@](O)(Cn1cncn1)c1ccc(F)cc1F` gave an MIC of 0.5 µg/mL (≈ 1.33 µM).

In turn, `C[C@@H](N1CCn2nnc(Cl)c2C1)[C@](O)(Cn1cncn1)c1ccc(F)cc1F` yielded a minimum inhibitory concentration (MIC) of 0.25 µg/mL (≈ 0.61 µM).

As for `Cc1nnn2c1CN([C@H](C)[C@](O)(Cn1cncn1)c1ccc(F)cc1F)CC2`, 0.5 µg/mL (≈ 1.28 µM) was the least that counted as inhibitory (MIC).

Turning to `C[C@@H](N1CCn2nnc(C(=O)N(C)C)c2C1)[C@](O)(Cn1cncn1)c1ccc(F)cc1F`, inhibition of growth (MIC) required 8 µg/mL (≈ 17.9 µM).

The molecule `C[C@@H](N1CCn2nnc(-c3ccccc3)c2C1)[C@](O)(Cn1cncn1)c1ccc(F)cc1F` registered an MIC of 8 µg/mL (≈ 17.7 µM).

Molecule `C[C@@H](N1CCn2nnc(-c3cccnc3)c2C1)[C@](O)(Cn1cncn1)c1ccc(F)cc1F` gave an MIC of 8 µg/mL (≈ 17.7 µM).

For `C[C@@H](N1CCn2nnc(-c3ccncc3)c2C1)[C@](O)(Cn1cncn1)c1ccc(F)cc1F`, the lowest concentration to inhibit growth (MIC) was 8 µg/mL (≈ 17.7 µM).

The next experiment relates to Aspergillus fumigatus. The experiment is described as follows: Antimicrobial activity against Aspergillus fumigatus 7544 after 48 hrs by serial dilution method. The following applies: Aspergillus fumigatus, 7544, 48 h. The class given is functional. Put shortly:
as §1
With `C[C@@H](N1CCn2nncc2C1)[C@](O)(Cn1cncn1)c1ccc(F)cc1F`, the MIC came out at 16 µg/mL (≈ 42.6 µM).

In the case of `C[C@@H](N1CCn2nnc(Cl)c2C1)[C@](O)(Cn1cncn1)c1ccc(F)cc1F`, the minimum inhibitory concentration (MIC) turned out to be 8 µg/mL (≈ 19.5 µM).

Molecule `Cc1nnn2c1CN([C@H](C)[C@](O)(Cn1cncn1)c1ccc(F)cc1F)CC2` showed an MIC of 16 µg/mL (≈ 41.1 µM).

Regarding `C[C@@H](N1CCn2nnc(C(=O)N(C)C)c2C1)[C@](O)(Cn1cncn1)c1ccc(F)cc1F`, the minimal inhibitory concentration (MIC) is greater than 16 µg/mL.

The molecule `C[C@@H](N1CCn2nnc(-c3ccccc3)c2C1)[C@](O)(Cn1cncn1)c1ccc(F)cc1F` displayed a minimal inhibitory concentration (MIC) greater than 16 µg/mL.

`C[C@@H](N1CCn2nnc(-c3cccnc3)c2C1)[C@](O)(Cn1cncn1)c1ccc(F)cc1F` came in with an MIC of 8 µg/mL (≈ 17.7 µM).

In turn, `C[C@@H](N1CCn2nnc(-c3ccncc3)c2C1)[C@](O)(Cn1cncn1)c1ccc(F)cc1F` came in with an MIC greater than 16 µg/mL.

What is called MIC is the lowest concentration found to suppress growth. A lower MIC goes with a more susceptible organism.

The values are drawn from ChEMBL document CHEMBL3259614, “Design, synthesis, and structure-activity relationship studies of novel fused heterocycles-linked triazoles with good activity and water solubility” (J Med Chem, 2014).
